The results in this text go back to ChEMBL document CHEMBL3232976, “Investigation of the cytotoxic, genotoxic, and apoptosis-inducing effects of estragole isolated from fennel (Foeniculum vulgare)” (J Nat Prod, 2014).

Series [1] relates to HepG2. The series is described as follows: Cytotoxicity against human HepG2 cells assessed as cell viability at 1.32 ug/ml after 4 hrs by MTT assay relative to control. In kind it is functional. Conditions: HepG2, 4 h, read-out: Activity. The procedure, abridged: (§1)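 HepG2 seeded at 1 × 10^5 cells/well in phenol red-free MEM, grown 24 h, then exposed 4 h to eight concentrations (dissolved in MEM; 2% Triton X100 positive control). MTT 1 mg/mL added for 2 h at 37 °C, formazan dissolved in 2-propanol, A570 minus A650. Viability as % of untreated controls; three independent experiments, mean ± SEM.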

Series [2] deals with HepG2. Description: Cytotoxicity against human HepG2 cells assessed as cell viability at 84.55 ug/ml after 4 hrs by trypan blue dye exclusion assay relative to control. In kind it is functional. To be noted: HepG2, 4 h, read-out: Activity. The procedure, abridged: (§2)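 Cells seeded at 5 × 10^5/well, grown 24 h, then exposed 4 h to the three highest MTT-tested concentrations. Trypan blue exclusion read on an automated cell counter, unstained cells counted as viable. Viability as % of total cells; three independent experiments, mean ± SEM.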

Series [3] deals with HepG2. Description: Cytotoxicity against human HepG2 cells assessed as cell viability at 2.64 ug/ml after 4 hrs by MTT assay relative to control. In kind it is functional. To be noted: HepG2, 4 h, read-out: Activity. The method, boiled down: as §1
In series [4] the test system is HepG2. The series is described as follows: Cytotoxicity against human HepG2 cells assessed as cell viability at 42.28 ug/ml after 4 hrs by trypan blue dye exclusion assay relative to control. In kind it is functional. Conditions: HepG2, 4 h, read-out: Activity. The method, boiled down: as §2
The test system of series [5] is HepG2. Description: Genotoxicity in human HepG2 cells assessed as DNA strand-breakage at 21.14 ug/ml after 4 hrs by alkaline comet assay. To be noted: hepg2, 4 h.
The subject of series [6] is HepG2. Description: Cytotoxicity against human HepG2 cells assessed as cell viability at 10.57 ug/ml after 4 hrs by MTT assay relative to control. In kind it is functional. Conditions: HepG2, 4 h, read-out: Activity. The procedure, abridged: as §1
In general terms: Formazan colour is commonly taken as a measure of viable cells.

Series [7] deals with HepG2. Description: Cytotoxicity against human HepG2 cells assessed as cell viability at 5.28 ug/ml after 4 hrs by MTT assay relative to control. To be noted: HepG2, 4 h, read-out: Activity. In kind it is functional. The method, boiled down: as §1
Series [8] deals with HepG2. Description: Genotoxicity in human HepG2 cells assessed as DNA strand-breakage at 42.28 ug/ml after 4 hrs by alkaline comet assay. To be noted: hepg2, 4 h.
Series [9] has as its system HepG2. The series is described as follows: Induction of late apoptosis in human HepG2 cells assessed as induction of DNA fragmentation at 21.14 ug/ml after 4 hrs by […] relative to control. In kind it is functional. The method, boiled down:
(§3)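 Cells seeded 48 h before a 4 h exposure; 1 μM staurosporine positive control. Cells permeabilized with ethanol, washed to remove low-molecular-weight DNA, stained with DAPI, and DNA content read by automated image cytometry. Result as % sub-G1 cells below a manually set G1/G0 peak. Three independent experiments, mean ± SEM.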

For series [10], the system named is HepG2. The series is described as follows: Cytotoxicity against human HepG2 cells assessed as cell viability at 21.14 ug/ml after 4 hrs by AO/DAPI double staining relative to control. In kind it is functional. To be noted: HepG2, 4 h, read-out: Activity. The method, boiled down:
(§4)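 Cells seeded at 5 × 10^5/well, grown 24 h, exposed 4 h to the three highest MTT-tested concentrations. Cell suspension loaded into cassettes coated with acridine orange (all cells) and DAPI (nonviable cells), then counted by automated fluorescence image analysis. Viability as % of total cells; three independent experiments, mean ± SEM.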

Series [11] relates to HepG2. The series is described as follows: Cytotoxicity against human HepG2 cells assessed as cell viability at 21.14 ug/ml after 4 hrs by trypan blue dye exclusion assay relative to control. To be noted: HepG2, 4 h, read-out: Activity. In kind it is functional. The procedure, abridged: as §2
In series [12] the test system is HepG2. Description: Induction of early apoptosis in human HepG2 cells assessed as decrease mitochondrial membrane potential at 21.14 ug/ml after 4 hrs by JC-1 staining relative to control. In kind it is functional. Set-up: scale not given: the % may be the effect or the level left. The method, boiled down:
(§5)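 Cells seeded 48 h before a 4 h exposure; 0.5 μM valinomycin for 4 h as depolarizing positive control. Stained with JC-1 plus DAPI (necrotic cells), read by automated fluorescence image cytometry. Depolarization seen as a fall in red/green ratio; gated as % depolarized cells. Three independent experiments, mean ± SEM.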

In series [13] the test system is HepG2. The series is described as follows: Genotoxicity in human HepG2 cells assessed as DNA strand-breakage at 84.55 ug/ml after 4 hrs by alkaline comet assay. Conditions: hepg2, 4 h.
Series [14] has as its system HepG2. Description: Cytotoxicity against human HepG2 cells assessed as cell viability at 21.14 ug/ml after 4 hrs by MTT assay relative to control. In kind it is functional. To be noted: HepG2, 4 h, read-out: Activity. The procedure, abridged: as §1
In series [15] the test system is HepG2. The series is described as follows: Induction of late apoptosis in human HepG2 cells assessed as induction of DNA fragmentation at 84.55 ug/ml after 4 hrs by […] relative to control. In kind it is functional. The procedure, abridged: as §3
In series [16] the test system is HepG2. The series is described as follows: Induction of early apoptosis in human HepG2 cells assessed as decrease mitochondrial membrane potential at 84.55 ug/ml after 4 hrs by JC-1 staining relative to control. In kind it is functional. Set-up: scale not given: the % may be the effect or the level left. The procedure, abridged:
as §5

The test system of series [17] is HepG2. Description: Cytotoxicity against human HepG2 cells assessed as cell viability at 42.28 ug/ml after 4 hrs by AO/DAPI double staining relative to control. In kind it is functional. Conditions: HepG2, 4 h, read-out: Activity. The procedure, abridged: as §4
Series [18] concerns HepG2. The series is described as follows: Cytotoxicity against human HepG2 cells assessed as cell viability at 84.55 ug/ml after 4 hrs by MTT assay relative to control. In kind it is functional. To be noted: HepG2, 4 h, read-out: Activity. The method, boiled down:
as §1

Series [19] deals with HepG2. The series is described as follows: Induction of early apoptosis in human HepG2 cells assessed as decrease mitochondrial membrane potential at 42.28 ug/ml after 4 hrs by JC-1 staining relative to control. In kind it is functional. Set-up: scale not given: the % may be the effect or the level left. The procedure, abridged: as §5
For series [20], the system named is HepG2. The series is described as follows: Induction of late apoptosis in human HepG2 cells assessed as induction of DNA fragmentation at 42.28 ug/ml after 4 hrs by […] relative to control. In kind it is functional. The procedure, abridged:
as §3

Series [21] has as its system HepG2. Description: Cytotoxicity against human HepG2 cells assessed as cell viability at 42.28 ug/ml after 4 hrs by MTT assay relative to control. Conditions: HepG2, 4 h, read-out: Activity. In kind it is functional. The method, boiled down:
as §1

Series [22] deals with HepG2. Description: Cytotoxicity against human HepG2 cells assessed as cell viability at 84.55 ug/ml after 4 hrs by AO/DAPI double staining relative to control. In kind it is functional. Conditions: HepG2, 4 h, read-out: Activity. The procedure, abridged:
as §4

For series [23], the system named is HepG2. The series is described as follows: Cytotoxicity against human HepG2 cells assessed as cell viability at 0.67 ug/ml after 4 hrs by MTT assay relative to control. In kind it is functional. To be noted: HepG2, 4 h, read-out: Activity. The method, boiled down: as §1
The test system of series [24] is HepG2. Description: Induction of late apoptosis in human HepG2 cells assessed as induction of DNA fragmentation at 1 uM after 4 hrs by […] relative to control. In kind it is functional. The method, boiled down:
as §3

Series [25] deals with HepG2. Description: Induction of early apoptosis in human HepG2 cells assessed as decrease mitochondrial membrane potential at 0.5 uM after 4 hrs by JC-1 staining relative to control. In kind it is functional. Details: scale not given: the % may be the effect or the level left. The method, boiled down:
as §5

Consider `C=CCc1ccc(OC)cc1` [ESTRAGOLE], for which the viability at 1.32 µg/mL in series [1] turned out to be 94.8%. The viability at 84.55 µg/mL in series [2] is 85%; in series [18], 103%; in [22], 90.2%. Moreover, the viability at 2.64 µg/mL in series [3] came out at 101%. The viability at 42.28 µg/mL was 93.3% in series [4], 91.7% in series [17] and 108% in [21]. Further, the Activity result is on record as “Non-toxic” in [5]; “Non-toxic” in [8]; 3.4% in series [9]; 15.9% in series [12]; “Non-toxic” in [13]; 4.9% in [15]. The Activity in series [16] was determined as 13.2%; in series [19] it was 12.3%; in series [20], 3.7%. In addition, the viability at 10.57 µg/mL in series [6] worked out at 117%. Also, in [7], the viability at 5.28 µg/mL stood at 104%. Moreover, the viability at 21.14 µg/mL in series [10] was determined as 90.9%; in series [11], 92.7%; in [14], 110%. Besides, the viability at 0.67 µg/mL in [23] is 106%.

With `CN[C@@H]1C[C@H]2O[C@@](C)([C@@H]1OC)n1c3ccccc3c3c4c(c5c6ccccc6n2c5c31)C(=O)NC4` [STAUROSPORINE], the Activity in series [24] is listed as 21.1%.

Take `CC(C)[C@@H]1NC(=O)[C@H](C)OC(=O)[C@@H](C(C)C)NC(=O)[C@@H](C(C)C)OC(=O)[C@H](C(C)C)NC(=O)[C@H](C)OC(=O)[C@@H](C(C)C)NC(=O)[C@@H](C(C)C)OC(=O)[C@H](C(C)C)NC(=O)[C@H](C)OC(=O)[C@@H](C(C)C)NC(=O)[C@@H](C(C)C)OC1=O` [VALINOMYCIN]: in series [25], the Activity was 40.3%.
